In assay [1] the test system is Klebsiella pneumoniae. Briefly: Antimicrobial activity against Klebsiella pneumoniae ATCC 700603 after 24 to 48 hrs by two-fold broth microdilution method. It is filed as functional. Summed up: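 Two-fold serial dilutions in cation-adjusted Mueller–Hinton broth per CLSI M100-S2. Stocks in DMSO/CAMH 1:10 v/v. Range 2.0–128 µM. Inoculum set to 0.5 McFarland, then diluted in saline and CAMH. Incubated at 35 °C for 18 h. MIC is the lowest concentration with no visible growth. Plates also read at 24 and 48 h as sterility control. Triplicate.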
Background: In broth dilution the organism is exposed to a series of concentrations in liquid medium.

Assay [2] deals with Enterobacter cloacae. Briefly: Antimicrobial activity against Enterobacter cloacae ATCC 23355 after 24 to 48 hrs by two-fold broth microdilution method. It is filed as functional.
Assay [3] concerns Enterococcus faecalis. Briefly: Antimicrobial activity against Enterococcus faecalis ATCC 29212 after 24 to 48 hrs by two-fold broth microdilution method. It is filed as functional.
Assay [4] deals with Serratia marcescens. Nature of the assay: Antimicrobial activity against Serratia marcescens ATCC 14576 after 24 to 48 hrs by two-fold broth microdilution method. It is filed as functional.
Assay [5] has as its system Escherichia coli. Nature of the assay: Antimicrobial activity against Escherichia coli ATCC 25922 after 24 to 48 hrs by two-fold broth microdilution method. It is filed as functional.
Assay [6] concerns Staphylococcus aureus. Briefly: Antimicrobial activity against Staphylococcus aureus ATCC 29213 after 24 to 48 hrs by two-fold broth microdilution method. The assay is classed as functional.
The subject of assay [7] is Serratia marcescens. Nature of the assay: Antimicrobial activity against Serratia marcescens ATCC 14576 at 128 uM after 24 to 48 hrs by two-fold broth microdilution method. It is filed as functional, organism-based. In a few lines:
(§1)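 Antibacterial microdilution in CAMH, inoculum 0.5 McFarland diluted in saline/CAMH, 35 °C for 18 h, with further reads at 24 and 48 h. Activity is scored at the maximum tested concentration, 128 µM. Triplicate.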

For assay [8], the system named is Klebsiella pneumoniae. Nature of the assay: Antimicrobial activity against Klebsiella pneumoniae ATCC 700603 at 128 uM after 24 to 48 hrs by two-fold broth microdilution method. It is filed as functional, organism-based. In a few lines:
as §1

For assay [9], the system named is Candida albicans. Briefly: Antimicrobial activity against Candida albicans ATCC 537Y after 48 hrs by two-fold broth microdilution method. It is filed as functional. Summed up: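 Two-fold serial dilutions in RPMI 1640 per CLSI M27-A2. Stocks in DMSO/RPMI 1:20 v/v. Test range 1.0–64 µM. Inoculum set to 0.5 McFarland, then diluted in saline and RPMI 1640. Plates held at 35 °C for 48 h. MIC is the lowest concentration giving prominent growth reduction. Run in triplicate.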

Assay [10] relates to Staphylococcus aureus. Briefly: Antimicrobial activity against multidrug-resistant Staphylococcus aureus VISA3 […] by two-fold broth microdilution method. The assay is classed as functional.
For assay [11], the system named is Staphylococcus aureus. Nature of the assay: Antimicrobial activity against Staphylococcus aureus ATCC 29213 after 18 hrs by modified broth microdilution method. The assay is classed as functional. In a few lines: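 PGI90, the concentration giving 90% growth inhibition, fitted with an exponential growth curve from at least seven concentrations of the MIC assay. Inhibition % = [(Ac − Ap)/Ac] × 100 from A620 of drug-free control versus drug-treated culture. Checked by a modified broth microdilution (Phase 2).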

For assay [12], the system named is Candida albicans. Nature of the assay: Antimicrobial activity against Candida albicans ATCC 537Y at 64 uM after 48 hrs by two-fold broth microdilution method. The assay is classed as functional, organism-based. In a few lines: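 Single top concentration of the antifungal microdilution: RPMI 1640, inoculum 0.5 McFarland diluted in saline/RPMI, 35 °C for 48 h. Activity is judged at the highest tested level, 64 µM. Run in triplicate.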

For assay [13], the system named is Escherichia coli. Briefly: Antimicrobial activity against Escherichia coli ATCC 25922 at 128 uM after 24 to 48 hrs by two-fold broth microdilution method. It is filed as functional, organism-based. Summed up:
as §1

Assay [14] concerns Enterobacter cloacae. Nature of the assay: Antimicrobial activity against Enterobacter cloacae ATCC 23355 at 128 uM after 24 to 48 hrs by two-fold broth microdilution method. The assay is classed as functional, organism-based. Summed up:
as §1

Assay [15] concerns Enterococcus faecalis. Nature of the assay: Antimicrobial activity against Enterococcus faecalis ATCC 29212 at 128 uM after 24 to 48 hrs by two-fold broth microdilution method. It is filed as functional, organism-based. Summed up: as §1
Assay [16] concerns Staphylococcus aureus. Nature of the assay: Antimicrobial activity against Staphylococcus aureus ATCC 29213 at 128 uM after 24 to 48 hrs by two-fold broth microdilution method. The assay is classed as functional, organism-based. Summed up: as §1

The results in this text go back to ChEMBL document CHEMBL3259528, “Exploring 5-nitrofuran derivatives against nosocomial pathogens: synthesis, antimicrobial activity and chemometric analysis” (2014).

Values after ≈ are worked out from the molar mass of the structure shown. Active and inactive are the calls of the source. No cut-off for these calls is given here.

Broadly, the MIC is the lowest concentration found to suppress growth. High values mean a less susceptible organism, low ones a more susceptible organism. Usually MIC90 stands for the lowest concentration that inhibits either 90% of growth or 90% of the strains tested, depending on the study.

On to `C[C@H]1COc2c(N3CCN(C)CC3)c(F)cc3c(=O)c(C(=O)O)cn1c23` [LEVOFLOXACIN], for which the MIC in assay [1], in assay [2], in [3], in assay [4], in [5] and in [6] was under 20 µM in each case.
`O=C1CN(/N=C/c2ccc([N+](=O)[O-])o2)C(=O)N1` [NITROFURANTOIN]: the outcome in assay [7] and in assay [8] was inactive. For the same compound, the values for the MIC in assay [2], in [3] and in assay [6] were 8 µM (≈ 1.91 µg/mL), 16 µM (≈ 3.81 µg/mL) and 16 µM (≈ 3.81 µg/mL), respectively.
With `CCCOc1ccc(C(=O)N/N=C/c2ccc([N+](=O)[O-])o2)cc1`, the MIC in assay [1] is 64 µM (≈ 20.3 µg/mL); in assay [3], 64 µM (≈ 20.3 µg/mL); in [9], 32 µM (≈ 10.2 µg/mL); in [10], 4 µM (≈ 1.27 µg/mL); in [4], 64 µM (≈ 20.3 µg/mL); in [5] it was 64 µM (≈ 20.3 µg/mL). Besides, the MIC in [6] amounted to 2 µM (≈ 0.635 µg/mL). Further, the MIC90 was 71.5 µM (≈ 22.7 µg/mL) in assay [1]; 69.8 µM (≈ 22.2 µg/mL) in assay [2]; 73.5 µM (≈ 23.3 µg/mL) in [3]; 40.8 µM (≈ 12.9 µg/mL) in assay [9]; 66.7 µM (≈ 21.2 µg/mL) in assay [4]; 65.8 µM (≈ 20.9 µg/mL) in assay [5]. Besides, the MIC90 in assay [6] came out at 2.47 µM (≈ 0.784 µg/mL). Besides, in [11], the “log(1/MIC>90)” value is 5.61.
Take `O=C(N/N=C/c1ccc([N+](=O)[O-])o1)c1ccc([N+](=O)[O-])cc1`: the outcome in [12], in [13], in assay [7], in assay [14], in assay [15] and in assay [8] was inactive. In addition, the minimum inhibitory concentration (MIC) in assay [10] was 4 µM (≈ 1.22 µg/mL); in [6], 2 µM (≈ 0.608 µg/mL). In assay [11], the “log(1/MIC>90)” value was found to be 5.48. For the same compound, in assay [6], the MIC90 came to 3 µM (≈ 0.913 µg/mL).
Consider `CCCc1ccc(C(=O)N/N=C/c2ccc([N+](=O)[O-])o2)cc1`, for which the MIC in assay [1] worked out at 64 µM (≈ 19.3 µg/mL); in assay [3], 64 µM (≈ 19.3 µg/mL); in assay [9], 32 µM (≈ 9.64 µg/mL); in assay [10] it was 2 µM (≈ 0.603 µg/mL); in [4], 64 µM (≈ 19.3 µg/mL); in assay [5] it was 64 µM (≈ 19.3 µg/mL). The compound further showed a minimal inhibitory concentration (MIC) in assay [6] of 2 µM (≈ 0.603 µg/mL). Further, the MIC90 turned out to be 74.8 µM (≈ 22.5 µg/mL) in assay [1]; 69.8 µM (≈ 21 µg/mL) in assay [2]; 73.2 µM (≈ 22.1 µg/mL) in [3]; 42.1 µM (≈ 12.7 µg/mL) in [9]; 66.3 µM (≈ 20 µg/mL) in assay [4]; 69.8 µM (≈ 21 µg/mL) in assay [5]. Further, the MIC90 in assay [6] came to 2.56 µM (≈ 0.771 µg/mL). Further, the “log(1/MIC>90)” value in assay [11] turned out to be 5.59.
`O=C(N/N=C/c1ccc([N+](=O)[O-])o1)c1ccc(I)cc1`: the outcome in assay [12], in [13], in [7], in [14], in [15] and in assay [8] was inactive. The MIC in assay [10] and in assay [6] was 2 µM (≈ 0.77 µg/mL) in each case. In addition, the “log(1/MIC>90)” value in assay [11] is recorded as 5.56. In assay [6], this compound gave an MIC90 of 2.78 µM (≈ 1.07 µg/mL).
As to `CC1(C)S[C@@H]2[C@H](NC(=O)[C@H](N)c3ccccc3)C(=O)N2[C@H]1C(=O)O` [AMPICILLIN], the outcome in assay [7] and in [8] was inactive. Moreover, the minimal inhibitory concentration (MIC) was 8 µM (≈ 2.8 µg/mL) in [2], under 20 µM in assay [3], under 20 µM in [5] and under 20 µM in [6].
`Nc1ccc(C(=O)N/N=C/c2ccc([N+](=O)[O-])o2)cc1`: the outcome in [12], in assay [7] and in assay [8] was inactive. Besides, the MIC in [2] worked out at 4 µM (≈ 1.1 µg/mL); in assay [3], 4 µM (≈ 1.1 µg/mL); in assay [5], 8 µM (≈ 2.19 µg/mL); in assay [6], 2 µM (≈ 0.548 µg/mL). Further, the MIC90 is 6.8 µM (≈ 1.86 µg/mL) in [2], 5.63 µM (≈ 1.54 µg/mL) in [3], 15.9 µM (≈ 4.36 µg/mL) in assay [5] and 4.77 µM (≈ 1.31 µg/mL) in assay [6]. Besides, the “log(1/MIC>90)” value in [11] is reported as 5.32.
Regarding `O=C(N[C@H](CO)[C@H](O)c1ccc([N+](=O)[O-])cc1)C(Cl)Cl` [CHLORAMPHENICOL], the MIC in assay [2] worked out at 4 µM (≈ 1.29 µg/mL); in assay [3], 8 µM (≈ 2.59 µg/mL); in [4], 8 µM (≈ 2.59 µg/mL); in [5] it was 4 µM (≈ 1.29 µg/mL); in assay [6], 4 µM (≈ 1.29 µg/mL). In addition, the result in assay [8] was inactive.
Consider `O=C(N/N=C/c1ccc([N+](=O)[O-])o1)c1ccc(O)cc1` [NIFUROXAZIDE], for which the outcome in [12], in assay [7] and in [8] was inactive. Moreover, the MIC in assay [2] came out at 32 µM (≈ 8.81 µg/mL); in assay [3] it was 8 µM (≈ 2.2 µg/mL); in assay [10] it was 8 µM (≈ 2.2 µg/mL); in [5] it was 32 µM (≈ 8.81 µg/mL); in assay [6], 4 µM (≈ 1.1 µg/mL). Besides, the MIC90 is 31.2 µM (≈ 8.59 µg/mL) in [2], 10.6 µM (≈ 2.93 µg/mL) in assay [3], 42 µM (≈ 11.6 µg/mL) in assay [5] and 8.87 µM (≈ 2.44 µg/mL) in assay [6]. Further, the “log(1/MIC>90)” value in assay [11] was 5.05.
For the compound `NS(=O)(=O)c1ccc(C(=O)N/N=C/c2ccc([N+](=O)[O-])o2)cc1`, the outcome in [12], in assay [13], in assay [7], in [14], in [15] and in [8] was inactive. For the same compound, the “log(1/MIC>90)” value in [11] is 5.08. Further, the minimum inhibitory concentration (MIC) in assay [6] worked out at 4 µM (≈ 1.35 µg/mL). In addition, in assay [6], the MIC90 came to 8.34 µM (≈ 2.82 µg/mL).
For `CC(=O)N1N=C(c2ccc(C(C)(C)C)cc2)OC1c1ccc([N+](=O)[O-])o1` (stereo not given), the outcome in [12], in [13], in [7], in assay [14], in assay [16] and in assay [15] was inactive. For the same compound, the outcome in assay [8] was inactive.
With `CCCOc1ccc(C2=NN(C(C)=O)C(c3ccc([N+](=O)[O-])o3)O2)cc1` (stereo not given), the outcome in assay [12], in [13], in assay [7], in assay [14], in [16] and in assay [15] was inactive. Moreover, the outcome in [8] was inactive.
Regarding `O=C(N/N=C/c1ccc([N+](=O)[O-])o1)c1ccc(Br)cc1`, the outcome in assay [12], in assay [13], in [7], in assay [14], in assay [15] and in assay [8] was inactive. Moreover, the “log(1/MIC>90)” value in [11] was 5.35. Also, the minimum inhibitory concentration (MIC) in [6] came out at 2 µM (≈ 0.676 µg/mL). Moreover, the MIC90 in assay [6] stood at 4.5 µM (≈ 1.52 µg/mL).
Regarding `CN(C)c1ccc(C(=O)N/N=C/c2ccc([N+](=O)[O-])o2)cc1`, the outcome in assay [12], in assay [7], in assay [14], in [15] and in assay [8] was inactive. Moreover, in assay [11], the “log(1/MIC>90)” value is on record as 5.11. The MIC in assay [5] is 32 µM (≈ 9.67 µg/mL); in [6] it was 4 µM (≈ 1.21 µg/mL). The MIC90 in assay [5] was found to be 55 µM (≈ 16.6 µg/mL); in assay [6], 7.7 µM (≈ 2.33 µg/mL).
